Measurements of several laboratories.
Lines come from different studies, so protocols differ. pKi: −log10 of the molar value.
TMEM97: Sigma intracellular receptor 2 (TMEM97, Homo sapiens, UniProt Q5BJF2)
SIGMAR1: Sigma non-opioid intracellular receptor 1 (SIGMAR1, Cavia porcellus, UniProt Q60492)
Prostate-specific antigen: Prostate-specific antigen (Homo sapiens, UniProt P07288)
ADRA1D: Alpha-1D adrenergic receptor (ADRA1D, Homo sapiens, UniProt P25100)
ADRA2B: Alpha-2B adrenergic receptor (ADRA2B, Homo sapiens, UniProt P18089)
CASP7: Caspase-7 (CASP7, Homo sapiens, UniProt P55210)
lecB: Fucose-binding lectin PA-IIL (lecB, Pseudomonas aeruginosa, UniProt Q9HYN5)

Compound | target | assay | conditions | pKi
CC(C)(C)Oc1cc(CCC(C)(C)N2Cc3ccc(S(C)(=O)=O)cc3C2)ccc1O | TMEM97 | ligand displacement, radioligand | cell membranes | 8.07
CNc1nc(C#Cc2ccc(Cl)s2)nc2c1ncn2[C@H]1[C@H](O)[C@H](O)[C@]2(C(=O)OC)C[C@H]12 | SIGMAR1 | ligand displacement, radioligand |  | 5.06
CCCC[C@H](NC(=O)[C@H](CCC(N)=O)NC(=O)[C@H](CO)NC(=O)[C@H](Cc1ccccc1)NC(=O)CCCCCN)C(=O)N[C@@H](Cc1ccccc1)B(O)O | Prostate-specific antigen | enzyme activity, inhibitor, fluorescence | pH 7.8 | 7.21
O=C(NCCN1CCCCC1)c1ccc(OCCF)c(Br)c1 | SIGMAR1 | ligand displacement, radioligand | cell membranes | 7.44
CCCC[C@H](NC(=O)[C@H](CCC(N)=O)NC(=O)[C@H](CO)NC(=O)[C@H](Cc1ccccc1)NC(=O)CCCCCN)C(=O)N[C@@H](CCCBr)B1O[C@@H]2C[C@@H]3C[C@@H](C3(C)C)[C@]2(C)O1 | Prostate-specific antigen | enzyme activity, inhibitor, fluorescence | pH 7.8 | 7.13
COc1ccc2c(c1)C(=O)N(CCN1CCN(c3ccccc3OC)CC1)C2 | ADRA1D | ligand displacement, radioligand |  | 7.91
COc1cc2c(cc1OC)CN(CCCNC(=O)c1ccc(C(=O)c3ccc([N+](=O)[O-])cc3)cc1)CC2 | TMEM97 | ligand displacement, radioligand | cell membranes | 5.92
CCCC[C@H](NC(=O)[C@H](CCCCN)NC(=O)[C@H](CO)NC(=O)[C@H](CO)NC(=O)OCc1ccccc1)C(=O)N[C@@H](Cc1ccccc1)B(O)O | Prostate-specific antigen | enzyme activity, inhibitor, fluorescence | pH 7.8 | 6.78
C#CCNCc1ccc(C(=O)c2ccc([N+](=O)[O-])cc2)cc1 | TMEM97 | ligand displacement, radioligand | cell membranes | < 5.00
CCCC[C@H](NC(=O)[C@H](CCC(N)=O)NC(=O)[C@H](CO)NC(=O)[C@H](CO)NC(=O)CCCCCN)C(=O)N[C@@H](CC(C)C)B(O)O | Prostate-specific antigen | enzyme activity, inhibitor, fluorescence | pH 7.8 | 7.37
CN(Cc1ccc(NC(=O)C2=Cc3cc(-c4ccc(OCCCCCF)cc4)ccc3CCC2)cc1)C1CCOCC1 | ADRA2B | ligand displacement, radioligand |  | 5.17
CCOC(=O)[C@@]12C[C@@H]1[C@@H](n1cnc3c(NC)nc(C#Cc4ccc(Cl)s4)cc31)[C@H](O)[C@@H]2O | SIGMAR1 | ligand displacement, radioligand |  | 5.98
CCCn1nc(C(=O)N2CCCCC2)c2c1CCC(Nc1ccc(Oc3ccccc3)cc1)C2 (stereo not drawn) | TMEM97 | ligand displacement, radioligand |  | 6.51
Cc1cc(Oc2nccc3ccsc23)ccc1-c1c(C)c(=O)[nH]c(=O)n1C | Muscarinic acetylcholine receptor M3 (CHRM3, Homo sapiens, UniProt P20309) | ligand displacement, radioligand |  | 5.34
CCCn1nc(C(=O)N2CCCCC2)c2c1CCC(N1CCC(c3ccncc3)CC1)C2 (stereo not drawn) | TMEM97 | ligand displacement, radioligand |  | 7.80
O=c1cc(-c2ccc(O)c(O)c2)oc2cc(O)cc(O)c12 | CASP7 | enzyme activity, inhibitor, fluorescence |  | 3.89
CCCC[C@H](NC(=O)[C@H](CCC(N)=O)NC(=O)[C@H](CO)NC(=O)[C@H](Cc1ccccc1)NC(=O)CCCCCNC(=O)c1ccc(I)cc1)C(=O)N[C@@H](CCCBr)B(O)O | Prostate-specific antigen | enzyme activity, inhibitor, fluorescence | pH 7.8 | 7.19
CN(Cc1ccc(NC(=O)C2=Cc3cc(-c4ccc(OCCCF)cc4)ccc3CCC2)cc1)C1CCOCC1 | ADRA2B | ligand displacement, radioligand |  | 5.92
O=c1c(O)c(-c2ccc(O)c(O)c2)oc2cc(O)cc(O)c12 | CASP7 | enzyme activity, inhibitor, fluorescence |  | < 3.52
CCCCN1CCC(COC(=O)c2ccc(N)c(OCF)c2)CC1 | ADRA2B | cell-free assay, radioligand |  | < 5.00
O=C1c2ccccc2CCCN1CCCCN1CCN(c2ccccn2)CC1 | ADRA1D | ligand displacement, radioligand |  | 6.01
COc1ccc(CO[C@H]2CCCN(Cc3cccc(C)c3)C2)cc1F | TMEM97 | ligand displacement, radioligand | cell membranes | 7.40
C[C@@H]1O[C@H](CNS(=O)(=O)c2ccc(CCN=[N+]=[N-])s2)[C@@H](O)[C@H](O)[C@@H]1O | lecB | ligand displacement, FP |  | 5.82
CCCC[C@H](NC(=O)[C@H](CCC(N)=O)NC(=O)[C@H](CO)NC(=O)[C@H](Cc1ccccc1)NC(=O)CCCCCN)C(=O)N[C@@H](CCCBr)B(O)O | Prostate-specific antigen | enzyme activity, inhibitor, fluorescence | pH 7.8 | 7.14
O=C(c1ccccc1)c1ccc(CNCCCN2C(=O)c3ccccc3C2=O)cc1 | TMEM97 | ligand displacement, radioligand | cell membranes | < 5.00
CCCn1nc(C(=O)N2CCCCC2)c2c1CCC(NCCc1ccncc1)C2 (stereo not drawn) | TMEM97 | ligand displacement, radioligand |  | < 5.00
O=C(NCCN1CCCCC1)c1cc(Br)ccc1O | SIGMAR1 | ligand displacement, radioligand | cell membranes | < 5.00
C[C@@H]1O[C@H](CNS(=O)(=O)c2ccc(CCn3cc(CCN4CCN(c5cc6c(cc5F)c(=O)c(C(=O)O)cn6C5CC5)CC4)nn3)s2)[C@@H](O)[C@H](O)[C@@H]1O | lecB | ligand displacement, FP |  | 6.05
O=C(NCCN1CCCCC1)c1cc(Br)ccc1OCCCF | SIGMAR1 | ligand displacement, radioligand | cell membranes | 7.28
O=C(CCCCC1SC[C@@H]2NC(=O)N[C@H]12)NCCCN(CCCN1CCN(C2CCCCC2)CC1)CC(=O)Nc1ccc(C(=O)c2ccccc2)cc1 (stereo in doubt) | TMEM97 | ligand displacement, radioligand | cell membranes | 7.06
